# Reference: ChEMBL document CHEMBL4428115, “Molecular docking studies, biological and toxicity evaluation of dihydroisoquinoline derivatives as potential anticancer agents” (Bioorg Med Chem, 2016)
# Tests used:
# [1] = Acute toxicity in New Zealand albino rabbit assessed as conjunctiva at 0.068 g applied to conjunctival sac of eye measured 1 to 72 hrs post dose; parameters: species or system Oryctolagus cuniculus; settings: in vivo, topical_or_ocular
# [2] = tested on: HL60/MX2; test: Antiproliferative activity against human HL60/MX2 cells after 72 hrs by MTT assay; format: functional, cell-based; settings: HL60/MX2, 72 h
# In short: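 Leukemia cells seeded at 1 × 10^4 per well 24 h before adding compounds (0.01–1000 µg/mL from DMSO stock), exposed 72 h. MTT (5 mg/mL stock) added for 4 h, then DMF/SDS lysis mixture; absorbance at 570 nm read after 24 h. Triplicates per experiment, 3–5 repeats; IC50 calculated per experiment, reported as mean ± SD.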
# [3] = Acute toxicity in Balbc/cmdb mouse assessed as clinical signs at 2000 mg/kg, po administered as single dose in second stage of experiment measured for 14 days; format: organism-based; settings: in vivo, 336 h
# In short: (§1)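 Acute toxic class method per OECD Guideline 423 / EU Method B.1 tris, run in three stages of three female Balbc/cmdb mice each. Fasted about 3 h, then given a single dose by metal stomach tube in DMSO at 0.5 mL/100 g bw. Stage doses were 300, 2000, then 2000 mg/kg bw. General and detailed clinical observations daily for 14 days; body weights recorded.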
# [4] = Toxicity in New Zealand albino rabbit assessed as acute skin irritation/corrosion at 0.5 g topically applied to shaved skin for 4 hrs measured 1 to 72 hrs post dose; parameters: species or system Oryctolagus cuniculus; settings: in vivo, topical_or_ocular
# In short: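 Test item applied under a protective band for 4 h to one rabbit first, then to two more animals to confirm or exclude irritation. Treated skin scored at 1, 24, 48 and 72 h after exposure, with daily morbidity and mortality checks. Animals euthanized after the observation period.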
# [5] = Acute toxicity in Balbc/cmdb mouse assessed as clinical signs at 2000 mg/kg, po administered as single dose in second stage of experiment measured immediately post dose; format: organism-based; settings: in vivo; in short: as §1
# [6] = tested on: BALB/3T3; test: Antiproliferative activity against mouse BALB/3T3 cells after 72 hrs by SRB assay; format: cell-based; settings: BALB/3T3, 72 h
# In short: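 Adherent cells plated at 1 × 10^4 per well 24 h before treatment, then exposed 72 h to compounds diluted from 20 mg/mL DMSO stock (0.01–1000 µg/mL). Fixed in cold 50% TCA at 4°C for 1 h, stained with 0.4% sulforhodamine B, bound dye extracted with 10 mM Tris, OD at 540 nm. Triplicates, 3–5 experiments; IC50 per experiment, mean ± SD.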
# [7] = tested on: CCRF-CEM; test: Antiproliferative activity against human CCRF-CEM cells; format: functional, cell-based
# [8] = Selectivity index, ratio of IC50 for human MCF10 cells to IC50 for human MCF7 cells; format: toxicity; settings: MCF10 cells versus MCF7 cells, read-out: Ratio IC50
# In short: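 Selectivity index is the ratio of the IC50 for the normal line to the IC50 for the cancer line. Both IC50 values come from 72 h antiproliferative assays: SRB for adherent cells, MTT for HL-60.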
structure (smiles),measurement,setting,value
CCOC(=O)C1(C(=O)OCC)Cc2cc(OCc3ccccc3)cc(OCc3ccccc3)c2C=N1,Activity,[1],Non-Toxic
same,IC50,[2],5.1 µM
same,Activity,[3],Non-Toxic
same,Activity,[4],Non-Toxic
same,Activity,[5],Toxic
same,IC50,[6],35.9 µM
same,IC50,[7],0.7 µM
same,selectivity ratio,[8],4 to 8
